Inconclusive results are not listed. Activity calls are given as the source filed them.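 The calls were made as follows: active = converged dose curve in at least two of three replicates, even with few points beside the midpoint; inactive = the rest, inconclusive results apart.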
Target: Solute carrier family 12 member 5 (Homo sapiens) (UniProt Q9H2X9)
Assay: modulation of KCC2-mediated Tl+ flux in HEK cells – cell-based, HEK293-KCC2, thallium flux, FluoZin2, sodium-free, assay 3, dose response (AID 1737)
Details: HEK293-KCC2, thallium flux FluoZin2 fluorescence, Na-free
Outline: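 System: KCC2-expressing HEK cells; measured by: FluoZin2 fluorescence, 480/540 nm; also added: thallium sulfate stimulus; repeats: triplicate wells per dose, each replicate fitted separately; compound: 11 doses, 3-fold steps, 30 µM top; control set: bumetanide as positive control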

Solute carrier family 12 member 5 (Homo sapiens), sequence (Q9H2X9 whole entry, looked up): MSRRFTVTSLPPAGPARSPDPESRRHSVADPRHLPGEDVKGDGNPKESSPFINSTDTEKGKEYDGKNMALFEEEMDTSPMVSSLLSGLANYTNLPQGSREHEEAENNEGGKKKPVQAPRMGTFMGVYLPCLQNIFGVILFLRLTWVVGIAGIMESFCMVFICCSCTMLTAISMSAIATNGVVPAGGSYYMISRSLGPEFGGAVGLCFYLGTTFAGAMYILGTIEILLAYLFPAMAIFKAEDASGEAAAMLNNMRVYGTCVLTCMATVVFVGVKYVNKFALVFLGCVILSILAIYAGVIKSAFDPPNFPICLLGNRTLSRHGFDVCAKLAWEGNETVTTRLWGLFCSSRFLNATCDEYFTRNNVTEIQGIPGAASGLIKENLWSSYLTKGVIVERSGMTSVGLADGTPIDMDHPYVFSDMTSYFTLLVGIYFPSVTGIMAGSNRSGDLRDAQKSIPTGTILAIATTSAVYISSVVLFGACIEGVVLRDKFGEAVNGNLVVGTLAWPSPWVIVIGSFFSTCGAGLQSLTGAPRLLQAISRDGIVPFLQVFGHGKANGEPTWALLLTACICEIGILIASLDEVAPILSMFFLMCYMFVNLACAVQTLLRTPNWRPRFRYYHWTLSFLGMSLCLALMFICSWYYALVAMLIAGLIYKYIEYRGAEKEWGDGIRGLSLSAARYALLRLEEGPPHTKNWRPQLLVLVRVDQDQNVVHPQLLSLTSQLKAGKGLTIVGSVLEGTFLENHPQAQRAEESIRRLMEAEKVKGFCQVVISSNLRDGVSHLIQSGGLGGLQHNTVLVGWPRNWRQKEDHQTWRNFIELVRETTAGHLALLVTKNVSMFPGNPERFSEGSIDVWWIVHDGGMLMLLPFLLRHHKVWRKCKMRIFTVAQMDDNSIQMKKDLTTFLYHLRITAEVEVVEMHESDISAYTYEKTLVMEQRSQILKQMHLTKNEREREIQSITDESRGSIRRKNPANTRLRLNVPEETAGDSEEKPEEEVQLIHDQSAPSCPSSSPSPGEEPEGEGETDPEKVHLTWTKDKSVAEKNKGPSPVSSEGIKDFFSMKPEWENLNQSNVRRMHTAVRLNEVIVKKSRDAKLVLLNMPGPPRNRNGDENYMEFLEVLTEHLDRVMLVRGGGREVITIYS

EC50 | SMILES
inactive | CCOc1cccc(C(=O)NC(=S)Nc2cccc(C)c2)c1
inactive | Cc1onc(-c2ccccc2Cl)c1C(=O)NC(=S)Nc1ccc(C(C)C)cc1
inactive | O=C(NC(=S)Nc1ccc2c(c1)OCO2)c1ccc(Cl)cc1
288 nM | CC(=O)c1cccc(NC(=S)NC(=O)c2ccc(C)cc2)c1

Second part, the compound before the results:

SMILES | EC50
O=C(NC(=S)Nc1cccc2cccnc12)c1cccs1 | inactive
COc1cccc(/C=c2\s/c(=C/C(=O)c3ccc(C)cc3)[nH]c2=O)c1OC | inactive
Fc1cccc(F)c1/C=N/NC(=S)Nc1cccnc1 | inactive
COc1ccc(-c2nnc(-c3ccc(OCC(C)C)cc3)o2)cc1 | inactive
O=[N+]([O-])c1ccc(-c2cn(-c3ccccc3F)c(=S)[nH]2)cc1 | 318 nM
Cc1ccc(-c2n[nH]c(=S)n2/N=C/C=C\c2ccccc2[N+](=O)[O-])cc1 | inactive
COc1ccc(N2C(=S)N=C(Nc3cccc(C)c3)C23CCCCC3)cc1 | 417 nM
NC(=S)N=Nc1c(O)n(Cc2ccccc2)c2ccccc12 | inactive
O=c1c2ccccc2[nH]c(=S)n1CCN1CCC(=C(c2ccc(F)cc2)c2ccc(F)cc2)CC1 | inactive
O=[N+]([O-])c1ccccc1/C=C/C=N/n1c(-c2ccc(Cl)cc2)n[nH]c1=S | inactive

Reference: PubChem BioAssay AID1737 (Vanderbilt High Throughput Screening Facility, 2009)
